Experimental data of several laboratories.
Target: MAP kinase-interacting serine/threonine-protein kinase 2 (MKNK2, Homo sapiens, UniProt Q9HBH9)

C[C@@H]1CN(c2ccc3ncc(-c4ccc5[nH]nc(C6CC6)c5c4)n3n2)C[C@H](C)O1
remaining binding (binding, competition with immobilised ligand; 0.5 µM): 45%

O=C(NCCCN1CCOCC1)c1ccc(Nc2ncc(Cl)c(-c3ccc(Cl)s3)n2)cc1
remaining binding (binding, competition with immobilised ligand; 1 µM): 55%

FC(F)(F)Oc1cccc(-c2cnc3ccc(-c4ccncc4)nn23)c1
remaining binding (cell-free assay, competition with immobilised ligand; 5 µM): 21%

CN(c1nccc(-c2cnn3ncccc23)n1)C1CC1
remaining binding (binding; 1 µM): 77%

O=C(O)c1cc(-c2ccc(C3CCNCC3)cc2)c2ccc(-c3ccc(C(F)(F)F)cc3)cc2c1
remaining binding (cell-free assay, competition with immobilised ligand; 1 µM): 100%

O=C(c1ccc(Nc2nccc(-c3cc4ccccc4s3)n2)cc1)N1CCC(N2CCCC2)CC1
remaining binding (binding, competition with immobilised ligand; 1 µM): 4.6%

CN(c1ccnc(CNc2nc(Nc3ccc4c(c3)CC(=O)N4)ncc2C(F)(F)F)n1)S(C)(=O)=O
remaining binding (cell-free assay, competition with immobilised ligand; 1 µM): 91%

COc1cc(C(=O)N2CCC(N3CCN(C)CC3)CC2)ccc1Nc1ncc2c(n1)N(C)c1ccccc1C(=O)N2C
remaining binding (binding, competition with immobilised ligand; 10 µM): 1.2%

N[C@@H]1CCN(c2nccc(-c3cnn4ncccc34)n2)C1
remaining binding (binding; 1 µM): 14%

C=CC(=O)N1CCC(C(=O)NCC(=O)N2CCN(c3nc(-c4cnc(N)nc4C(F)F)nc(N4CCOCC4)n3)CC2)CC1
remaining binding (binding, competition with immobilised ligand; 1 µM): 100%

CNC(=O)c1ccc(Nc2ncc(C(F)(F)F)c(NCc3nccnc3N(C)S(C)(=O)=O)n2)cc1
remaining binding (cell-free assay, competition with immobilised ligand; 0.1 µM): 100%

F[C@@H]1CCN(c2nccc(-c3cnn4ncccc34)n2)C1
remaining binding (binding; 1 µM): 68%

FC(F)(F)c1ccc2c(c1)nc(-c1cccnc1)n2C1CC1
remaining binding (cell-free assay, competition with immobilised ligand; 1 µM): 100%

CN(C)c1nccc(-c2cnn3ncccc23)n1
remaining binding (binding; 1 µM): 28%

COc1cnc(Nc2cccc(S(N)(=O)=O)c2)nc1N1CCN(c2ccccc2)CC1
remaining binding (binding, competition with immobilised ligand; 1 µM): 59%

CN(C)c1nccc(-c2cnc3ncccn23)n1
remaining binding (binding; 1 µM): 46%

C[C@@H](c1ccc(-n2cnc3c(N)ncnc32)cc1)N1CCc2nn(C)c(Cc3ccccc3)c2C1=O
remaining binding (binding, competition with immobilised ligand; 0.1 µM): 62%

CNCc1ccccc1-c1csc([C@@H](C)Nc2nc(C)nc3cc(OC)c(OC)cc23)c1
remaining binding (cell-free assay, competition with immobilised ligand; 1 µM): 63%

COc1ccnn2ncc(-c3ccnc(N(C)C)n3)c12
remaining binding (binding; 1 µM): 78%

CO[C@H]1CC[C@H](CNc2ccc(S(=O)(=O)NC(=O)c3ccc(N4CCN(CC5=C(c6ccc(Cl)cc6)CC(C)(C)CC5)CC4)cc3Oc3cnc4[nH]ccc4c3)cc2[N+](=O)[O-])CC1
remaining binding (cell-free assay, competition with immobilised ligand; 1 µM): 73%

O=C(NCCCN1CCOCC1)c1ccc(Nc2nccc(-c3cc4ccccc4s3)n2)cc1
remaining binding (binding, competition with immobilised ligand; 1 µM): 28%

O=C(NCC1CCOCC1)c1n[nH]cc1NC(=O)c1c(F)cccc1F
remaining binding (binding, competition with immobilised ligand; 1 µM): 100%

c1cncc(-c2cccc(Nc3nccc(NC4CCCCC4)n3)c2)c1
remaining binding (binding, competition with immobilised ligand; 10 µM): 33%

COCCOc1nc(-c2ccc(Cl)nc2)nc2c1CN(C(=O)c1ncn3ccccc13)CC2
remaining binding (cell-free assay, competition with immobilised ligand; 0.1 µM): 100%

C[C@H]1CCN(c2nccc(-c3cnn4ncccc34)n2)C1
remaining binding (binding; 1 µM): 2.3%
